Measured values taken from ChEMBL document CHEMBL1687715, “Therapeutic activity of an anti-idiotypic antibody-derived killer peptide against influenza A virus experimental infection” (Antimicrob Agents Chemother, 2008).
Active and inactive are the calls of the source. The rule behind the calls is not given here.

How the values were obtained:
LLC-MK2 [1] = experiment: Cytotoxicity against monkey LLC-MK2 cells assessed as effect on RNA synthesis at 4 ug/ml; type: cell-based, Macaca mulatta; conditions: rhesus monkey
Summary of the method: (§1)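 Uninfected confluent monolayers were exposed to 4 μg/ml or left untreated. Viability was assessed by dye exclusion and MTT assay. DNA and RNA synthesis were measured by 48 h labelling with 10 μCi/ml [3H]thymidine or [3H]uridine, followed by counting of trichloroacetic acid-insoluble radioactivity.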

Influenza A virus [2] = experiment: microbe, parasite or virus in culture; type: functional; conditions: LLC-MK2, 2 h
LLC-MK2 [3] = experiment: Cytotoxicity against monkey LLC-MK2 cells assessed as effect on cell viability at 4 ug/ml; type: cell-based, Macaca mulatta; conditions: rhesus monkey; summary of the method: as §1
Influenza A virus [4] = experiment: microbe, parasite or virus in culture; type: functional; conditions: LLC-MK2, 6 h
Influenza A virus [5] = experiment: microbe, parasite or virus in culture; type: functional; conditions: LLC-MK2, 4 h
Mus musculus [6] = experiment: Toxicity in Influenza A virus/NWS/1933(H1N1) infected in BALB/c mouse assessed as weight loss at 100 ug, ip administered once daily for 10 days and dosed 30 mins post infection; type: organism-based; conditions: in vivo
Influenza A virus [7] = experiment: microbe, parasite or virus in culture; type: functional; conditions: LLC-MK2, 8 h
MDCK [8] = experiment: Cytotoxicity against MDCK cells assessed as effect on RNA synthesis at 4 ug/ml; type: cell-based, Canis lupus familiaris; conditions: dog; summary of the method: as §1
MDCK [9] = experiment: Cytotoxicity against MDCK cells assessed as effect on cell viability at 4 ug/ml; type: cell-based, Canis lupus familiaris; conditions: dog; summary of the method: as §1
Influenza A virus [10] = experiment: Antiviral activity against Influenza A virus/parrot/Ulster/73(H7N1) infected in MDCK cells assessed as of reduction in optical density values at 4 ug/ml using human RBCs by hemadsorption assay; type: functional, organism-based; conditions: A/parrot/Ulster/73(H7N1), Erythrocyte
Influenza A virus [11] = experiment: Antiviral activity against Influenza A virus/NWS/1933(H1N1) infected in BALB/c mouse assessed as survival rate at 50 ug, ip administered once daily for 10 days and dosed 30 mins post infection; type: functional, organism-based; conditions: Influenza A virus (A/NWS/1933(H1N1))
Summary of the method: (§2)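 Male BALB/c mice, 4 weeks old, 10 per group. Given i.p. in 100 μl 0.9% NaCl once daily from 30 min post-challenge through the next 10 days; diluent for placebo. Survival was checked daily for 30 days, and day-30 survivors were counted as cured. Curves were compared by log-rank test. Four experiments were run.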

Influenza A virus [12] = experiment: microbe, parasite or virus in culture; type: functional; conditions: LLC-MK2, 2 h; remark: listed apart in the source
Mus musculus [13] = experiment: Toxicity in Influenza A virus/NWS/1933(H1N1) infected in BALB/c mouse assessed as effect on motor activity at 100 ug, ip administered once daily for 10 days and dosed 30 mins post infection; type: organism-based; conditions: in vivo
Influenza A virus [14] = experiment: microbe, parasite or virus in culture; type: functional; conditions: LLC-MK2, 6 h; remark: listed apart in the source
Influenza A virus [15] = experiment: Antiviral activity against Influenza A virus/NWS/1933(H1N1) infected in BALB/c mouse assessed as reduction in mortality rate at 50 ug, ip administered once daily for 10 days and dosed 30 mins post infection relative to untreated control; type: functional, organism-based; conditions: Influenza A virus (A/NWS/1933(H1N1))
Summary of the method: (§3)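 BALB/c males, 4 weeks old, about 20 g, 10 per group, randomised. Daily i.p. treatment (50 or 100 μg/mouse, or 2 mg/mouse) in 100 μl 0.9% NaCl, starting 30 min after intranasal challenge and repeated for the next 10 days. Placebo was diluent. Mortality rate ratio versus placebo was derived by proportional hazards regression, with 95% CI.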

Influenza A virus [16] = experiment: Antiviral activity against Influenza A virus/NWS/1933(H1N1) infected in BALB/c mouse assessed reduction in viral load in lung at 100 ug, ip measured after 6 days postinfection relative to untreated control; type: functional, Influenza A virus (A/NWS/1933(H1N1))
Summary of the method: (§4)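 Groups of 5 infected BALB/c mice, dosed i.p. daily, were killed on day 6 p.i. Each lung was weighed and homogenised in RPMI 1640. Titre was by TCID50 on MDCK monolayers: 10-fold dilutions, eight wells each, 3 days, cytopathic effect scored. Expressed per gram of lung; five homogenates per group, mean ± SD.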

Influenza A virus [17] = experiment: microbe, parasite or virus in culture; type: functional; conditions: LLC-MK2, 4 h; remark: listed apart in the source
Influenza A virus [18] = experiment: microbe, parasite or virus in culture; type: functional, organism-based; conditions: LLC-MK2, 24 h
MDCK [19] = experiment: Cytotoxicity against MDCK cells assessed as effect on DNA synthesis at 4 ug/ml; type: cell-based, Canis lupus familiaris; conditions: dog; summary of the method: as §1
Influenza A virus [20] = experiment: Antiviral activity against Influenza A virus/NWS/1933(H1N1) infected in BALB/c mouse assessed as reduction in mortality rate at 100 ug, ip administered once daily for 10 days and dosed 30 mins post infection relative to untreated control; type: functional, Influenza A virus (A/NWS/1933(H1N1)); summary of the method: as §3
Influenza A virus [21] = experiment: Antiviral activity against Influenza A virus/NWS/1933(H1N1) infected in BALB/c mouse assessed reduction in viral load in lung at 50 ug, ip measured after 6 days postinfection relative to untreated control; type: functional, organism-based; conditions: Influenza A virus (A/NWS/1933(H1N1)); summary of the method: as §4
Influenza A virus [22] = experiment: microbe, parasite or virus in culture; type: functional; conditions: LLC-MK2, 8 h; remark: listed apart in the source
Influenza A virus [23] = experiment: microbe, parasite or virus in culture; type: functional; conditions: LLC-MK2, 8 h; remark: listed apart in the source
Influenza A virus [24] = experiment: microbe, parasite or virus in culture; type: functional; conditions: LLC-MK2, 6 h; remark: listed apart in the source
Influenza A virus [25] = experiment: microbe, parasite or virus in culture; type: functional; conditions: LLC-MK2, 6 h; remark: listed apart in the source
Influenza A virus [26] = experiment: microbe, parasite or virus in culture; type: functional; conditions: LLC-MK2, 6 h; remark: listed apart in the source
Influenza A virus [27] = experiment: microbe, parasite or virus in culture; type: functional; conditions: LLC-MK2, 8 h; remark: listed apart in the source
LLC-MK2 [28] = experiment: Cytotoxicity against monkey LLC-MK2 cells assessed as effect on DNA synthesis at 4 ug/ml; type: cell-based, Macaca mulatta; conditions: rhesus monkey; summary of the method: as §1
Mus musculus [29] = experiment: Toxicity in Influenza A virus/NWS/1933(H1N1) infected BALB/c mouse assessed as incidence of mouse death at 100 ug, ip administered once daily for 10 days and dosed 30 mins post infection; type: organism-based; conditions: in vivo
Influenza A virus [30] = experiment: Antiviral activity against Influenza A virus/parrot/Ulster/73(H7N1) infected in LLC-MK2 cells assessed as of reduction in optical density values at 4 ug/ml using human RBCs by hemadsorption assay; type: functional, organism-based; conditions: A/parrot/Ulster/73(H7N1), Erythrocyte
Influenza A virus [31] = experiment: Antiviral activity against Influenza A virus/NWS/1933(H1N1) infected in BALB/c mouse assessed as survival rate at 100 ug, ip administered once daily for 10 days and dosed 30 mins post infection; type: functional, Influenza A virus (A/NWS/1933(H1N1)); summary of the method: as §2
Influenza A virus [32] = experiment: Antiviral activity against Influenza A virus/NWS/1933(H1N1) infected in BALB/c mouse assessed as reduction in mortality rate at 2 mg, ip administered once daily for 10 days and dosed 30 mins post infection relative to untreated control; type: functional, Influenza A virus (A/NWS/1933(H1N1)); summary of the method: as §3
Influenza A virus [33] = experiment: Antiviral activity against Influenza A virus/NWS/1933(H1N1) infected in BALB/c mouse assessed as survival rate at 2 mg, ip administered once daily for 10 days and dosed 30 mins post infection; type: functional, Influenza A virus (A/NWS/1933(H1N1)); summary of the method: as §2

**Q.** With H-AKVTMTCSAS-OH as the molecule, how does the Activity (LLC-MK2 [1]) read?
**A.** The Activity was “Non-toxic”.

**Q.** What about the inhibition at 4 µg/mL (Influenza A virus [2]) of the same molecule?
**A.** Its inhibition at 4 µg/mL is 96.3%.

**Q.** What about the Activity (LLC-MK2 [3]) of the same molecule?
**A.** Its Activity is “Non-toxic”.

**Q.** And the inhibition at 4 µg/mL (Influenza A virus [4])?
**A.** Its inhibition at 4 µg/mL is 76.9%.

**Q.** And the inhibition at 4 µg/mL (Influenza A virus [5])?
**A.** Its inhibition at 4 µg/mL is 45.1%.

**Q.** What about the Activity (Mus musculus [6]) of the same molecule?
**A.** Its Activity is “Non-toxic”.

**Q.** And the inhibition at 4 µg/mL (Influenza A virus [7])?
**A.** The inhibition at 4 µg/mL was 26.8%.

**Q.** And the Activity (MDCK [8])?
**A.** The Activity was “Non-toxic”.

**Q.** And the Activity (MDCK [9])?
**A.** The Activity was “Non-toxic”.

**Q.** What about the inhibition (Influenza A virus [10]) of the same molecule?
**A.** Its inhibition is “Active”.

**Q.** What about the Activity (Influenza A virus [11]) of the same molecule?
**A.** The Activity was “inactive”.

**Q.** What about the inhibition at 4 µg/mL (Influenza A virus [12]) of the same molecule?
**A.** The inhibition at 4 µg/mL was 59.1%.

**Q.** What about the Activity (Mus musculus [13]) of the same molecule?
**A.** Its Activity is “Non-toxic”.

**Q.** And the inhibition at 4 µg/mL (Influenza A virus [14])?
**A.** Its inhibition at 4 µg/mL is 86.1%.

**Q.** What about the Activity (Influenza A virus [15]) of the same molecule?
**A.** The Activity was “inactive”.

**Q.** What about the “fold change (FC)” value (Influenza A virus [16]) of the same molecule?
**A.** Its value is 2.

**Q.** What about the inhibition at 4 µg/mL (Influenza A virus [17]) of the same molecule?
**A.** The inhibition at 4 µg/mL was 62.4%.

**Q.** And the EC50 (Influenza A virus [18])?
**A.** Its EC50 is 2690 nM.

**Q.** And the Activity (MDCK [19])?
**A.** The Activity was “Non-toxic”.

**Q.** And the “inhibition (INH)” value (Influenza A virus [20])?
**A.** The value was 72%.

**Q.** What about the Activity (Influenza A virus [21]) of the same molecule?
**A.** The Activity was “Active”.

**Q.** What about the inhibition at 4 µg/mL (Influenza A virus [22]) of the same molecule?
**A.** The inhibition at 4 µg/mL was 93.6%.

**Q.** What about the inhibition at 4 µg/mL (Influenza A virus [23]) of the same molecule?
**A.** The inhibition at 4 µg/mL was 46.5%.

**Q.** What about the inhibition at 4 µg/mL (Influenza A virus [24]) of the same molecule?
**A.** Its inhibition at 4 µg/mL is 65.2%.

**Q.** And the inhibition at 4 µg/mL (Influenza A virus [25])?
**A.** Its inhibition at 4 µg/mL is 49.7%.

**Q.** What about the inhibition at 4 µg/mL (Influenza A virus [26]) of the same molecule?
**A.** The inhibition at 4 µg/mL was 88.9%.

**Q.** What about the inhibition at 4 µg/mL (Influenza A virus [27]) of the same molecule?
**A.** Its inhibition at 4 µg/mL is 71.2%.

**Q.** What about the Activity (LLC-MK2 [28]) of the same molecule?
**A.** Its Activity is “Non-toxic”.

**Q.** What about the Activity (Mus musculus [29]) of the same molecule?
**A.** Its Activity is “Non-toxic”.

**Q.** What about the inhibition (Influenza A virus [30]) of the same molecule?
**A.** Its inhibition is “Active”.

**Q.** And the Survival (Influenza A virus [31])?
**A.** Its Survival is 50%.

**Q.** `NC12CC3CC(CC(C3)C1)C2` [AMANTADINE] was tested. Which “inhibition (INH)” value (Influenza A virus [32]) did it give?
**A.** Its value is 77%.

**Q.** What about the Survival (Influenza A virus [33]) of the same molecule?
**A.** Its Survival is 50%.
